Assay [1] has as its target Acetylcholinesterase (Electrophorus electricus) (UniProt O42275). In words: Inhibition of electric eel AchE using acetylthiocholine iodide as substrate at 50 uM after 15 mins by Ellman's method. The gist of the method:
(§1)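 Modified Ellman assay with purified eel or human erythrocyte AChE (0.05 U/mL final) in phosphate buffer pH 8.0. Compound and enzyme incubated 15 min at 37 °C with acetylthiocholine iodide, then DTNB added; absorbance read at 412 nm. IC50 is the concentration giving 50% inhibition. Assays in triplicate, 3 independent experiments; "no active" means under 5% inhibition at 50 µM.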
For orientation: Ellman's reagent forms a yellow product with free thiols.

In assay [2] the target is T1, Acetylcholinesterase (Rattus norvegicus) (UniProt P37136).
T1 sequence (whole entry): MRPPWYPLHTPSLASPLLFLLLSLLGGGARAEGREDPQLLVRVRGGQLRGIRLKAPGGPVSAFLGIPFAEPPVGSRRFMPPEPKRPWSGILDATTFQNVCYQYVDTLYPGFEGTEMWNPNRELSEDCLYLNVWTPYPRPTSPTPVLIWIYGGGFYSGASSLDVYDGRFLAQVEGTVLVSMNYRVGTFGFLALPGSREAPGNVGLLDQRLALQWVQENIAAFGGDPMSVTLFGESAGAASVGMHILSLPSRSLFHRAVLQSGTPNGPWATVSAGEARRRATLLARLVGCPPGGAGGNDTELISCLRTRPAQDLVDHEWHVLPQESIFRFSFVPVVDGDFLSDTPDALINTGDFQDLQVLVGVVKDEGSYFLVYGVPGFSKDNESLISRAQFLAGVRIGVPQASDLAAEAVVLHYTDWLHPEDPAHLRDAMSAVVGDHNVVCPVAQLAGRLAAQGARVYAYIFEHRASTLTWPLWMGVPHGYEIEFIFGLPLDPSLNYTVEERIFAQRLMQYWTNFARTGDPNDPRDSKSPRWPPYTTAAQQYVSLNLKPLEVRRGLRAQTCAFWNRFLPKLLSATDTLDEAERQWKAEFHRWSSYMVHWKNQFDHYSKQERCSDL
In words: Inhibition of rat cortex homogenate AchE using acetylthiocholine iodide as substrate at 50 uM after 15 mins by Ellman's method. The gist of the method: (§2)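 Modified Ellman assay in phosphate buffer pH 7.4. Enzyme sources: AChE from 5% rat cortex homogenate, preincubated 5 min with iso-OMPA to block BuChE; BuChE from 25% rat serum. Substrates were acetylthiocholine or butyrylthiocholine iodide. Compounds incubated 15 min at 37 °C, then DTNB added; A405 read. IC50 derived; triplicate, 3 independent experiments; "no active" means under 5% inhibition at 50 µM.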

Assay [3] in a line: Antioxidant activity assessed as trolox equivalent of APPH-induced radical scavenging activity at 1 to 10 uM preincubated for 15 mins followed by AAPH challenge measured every minute for 90 minutes by ORAC fluorescence assay. It is filed as functional. The gist of the method:
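ORAC-FL in phosphate buffer pH 7.4. Samples (1–10 µM) preincubated with fluorescein (150 nM final) 15 min at 37 °C, then AAPH (12 mM final) added. Fluorescence (ex 485/em 535 nm) read each minute for 90 min. Net AUC over blank converted to Trolox equivalents using a 1–8 µM Trolox curve. Duplicates, at least 3 independent assays.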

Assay [4] concerns the target Butyrylcholinesterase (Rattus norvegicus) (UniProt Q9JKC1). In words: Inhibition of rat serum BuChE using butyrylthiocholine iodide as substrate at 50 uM after 15 mins by Ellman's method. The method, boiled down: as §2
Assay [5] addresses T2, Acetylcholinesterase (Homo sapiens, UniProt P22303). In words: Inhibition of human erythrocytes AchE using acetylthiocholine iodide as substrate at 50 uM after 15 mins by Ellman's method. The gist of the method: as §1
Assay [6] deals with Amyloid-beta precursor protein (Homo sapiens) (UniProt P05067). In words: Inhibition of self-induced amyloid beta (1 to 42) (unknown origin) aggregation at 25 uM after 24 hrs by thioflavin T fluorescence method. The gist of the method:
(§3)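 HFIP-pretreated Aβ1-42 (25 µM final) incubated with compound (10–50 µM) in 50 mM phosphate pH 7.4 for 24 h at 37 °C, wells sealed. ThT in glycine-NaOH pH 8.5 added; fluorescence ex 446/em 490 nm. DMSO 12.5% final. Percent inhibition relative to peptide without inhibitor; triplicate, mean of 3 independent experiments.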

For assay [7] the target is unchanged. In words: Inhibition of self-induced amyloid beta (1 to 42) (unknown origin) aggregation after 24 hrs by thioflavin T fluorescence method. The gist of the method:
as §3

For another assay, the system named is Mus musculus. In words: Cognition enhancing effect against scopolamine-induced memory deficit in po dosed Kunming mouse assessed as increase in latency time administered 1 hr before training followed by scopolamine challenge for 7 days measured after 24 hrs by step-down passive avoidance test. It is filed as functional, organism-based. The method, boiled down: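 Kunming mice, six weeks old, 18–22 g, either sex, n=10 per group. Oral dosing at 2, 6, 18 or 3, 9, 27 mg/kg in vegetable oil, 1 h before training; vehicle as negative control. Scopolamine (3 mg/kg i.p., in saline) given 30 min later. Behavioural testing after 7 days of treatment. Step-down training used a 0.5 mA, 2 s foot shock. Latency measured 24 h later, cut-off 300 s; mean ± SEM.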

Assay [8] addresses T2, Acetylcholinesterase. In words: Inhibition of human erythrocytes AchE using acetylthiocholine iodide as substrate after 15 mins by Ellman's method.
Assay [9] has as its target T3, Acetylcholinesterase (Rattus norvegicus, UniProt P37136).
T3 sequence (P37136 whole entry): T1 sequence (whole entry)
In words: Inhibition of rat cortex homogenate AchE using acetylthiocholine iodide as substrate after 15 mins by Ellman's method.

Assay [10] has as its target Amyloid-beta precursor protein (Homo sapiens) (UniProt P05067). In words: Inhibition of Cu2+-induced amyloid beta (1 to 42) (unknown origin) aggregation after 24 hrs by thioflavin T fluorescence method. The gist of the method: (§4)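 Aβ1-42 (25 µM final, HFIP-pretreated) with an equimolar amount of Cu2+ (25 µM) in HEPES pH 6.6 with 150 mM NaCl. Incubated with or without compound (10–35 µM final) 24 h at 37 °C. ThT in glycine-NaOH pH 8.5 added, fluorescence ex 446/em 490 nm. DMSO 12.5% final. Percent inhibition relative to no-inhibitor wells; triplicate, mean of 3 independent experiments.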

Assay [11] shares this target. In words: Induction of amyloid beta (1 to 42) (unknown origin) disaggregation assessed as reduction of Cu2+-induced amyloid beta fibril formation at 25 uM after 24 hrs by thioflavin T fluorescence method. Details: scale not given: the % may be the effect or the level left. The gist of the method:
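Aβ1-42 (25 µM final, HFIP-pretreated) and Cu2+ (25 µM) in HEPES pH 6.6 with 150 mM NaCl, incubated 24 h at 37 °C. Test compound (25 µM final) then added for a further 24 h at 37 °C, wells sealed. Read by ThT in glycine-NaOH pH 8.5 (ex 446/em 490 nm). DMSO 12.5% final; triplicate.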

Assay [12] deals with T4, Acetylcholinesterase (Electrophorus electricus, UniProt O42275). In words: Inhibition of electric eel AchE using acetylthiocholine iodide as substrate after 15 mins by Ellman's method.
For assay [13], the target named is Amyloid-beta precursor protein (Homo sapiens) (UniProt P05067). In words: Inhibition of Cu2+-induced amyloid beta (1 to 42) (unknown origin) aggregation at 25 uM after 24 hrs by thioflavin T fluorescence method. The gist of the method:
as §4

Assay [14] has as its target T4, Acetylcholinesterase. In words: Mixed-type inhibition of electric eel AchE using acetylthiocholine as substrate after 15 mins by Lineweaver-Burk plot analysis. The method, boiled down:
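Purified eel AChE in 0.1 M phosphate pH 8.0 with DTNB. Three inhibitor concentrations preincubated with enzyme 15 min at 37 °C, then acetylthiocholine added at varied concentrations. Hydrolysis followed at 412 nm, with no-inhibitor controls. Lineweaver-Burk plots fitted by weighted least squares; slopes replotted against inhibitor concentration, Ki taken as the negative x-intercept.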

Some results are limits rather than exact numbers.

In general, inhibition refers to how much of the control response was suppressed. One may read the IC50 as the point on the concentration scale where inhibition reaches its midpoint. In general, Ki refers to a dissociation constant, usually derived from enzyme kinetics or from competition with a known ligand.

Sequence of Amyloid-beta precursor protein (Homo sapiens) (P05067 whole entry): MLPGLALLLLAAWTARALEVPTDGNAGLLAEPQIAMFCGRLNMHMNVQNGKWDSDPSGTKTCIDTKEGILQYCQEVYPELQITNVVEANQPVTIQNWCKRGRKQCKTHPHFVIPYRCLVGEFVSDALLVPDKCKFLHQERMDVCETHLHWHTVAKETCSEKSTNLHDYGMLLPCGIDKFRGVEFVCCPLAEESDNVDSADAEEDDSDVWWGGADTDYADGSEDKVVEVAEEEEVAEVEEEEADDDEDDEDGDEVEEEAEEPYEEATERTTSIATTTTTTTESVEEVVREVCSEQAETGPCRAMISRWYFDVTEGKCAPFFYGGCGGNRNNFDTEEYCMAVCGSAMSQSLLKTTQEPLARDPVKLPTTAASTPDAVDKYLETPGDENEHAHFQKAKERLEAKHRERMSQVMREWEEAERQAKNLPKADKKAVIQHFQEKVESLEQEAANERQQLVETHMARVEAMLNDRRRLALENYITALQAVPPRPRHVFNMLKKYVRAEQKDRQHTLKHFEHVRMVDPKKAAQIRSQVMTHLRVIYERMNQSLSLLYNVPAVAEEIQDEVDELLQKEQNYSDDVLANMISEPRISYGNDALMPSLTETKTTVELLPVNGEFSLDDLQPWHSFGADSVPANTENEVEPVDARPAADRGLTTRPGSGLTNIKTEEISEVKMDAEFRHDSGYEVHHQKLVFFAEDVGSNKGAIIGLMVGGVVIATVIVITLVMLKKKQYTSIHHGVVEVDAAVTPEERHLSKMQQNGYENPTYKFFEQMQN
T4 sequence (O42275 whole entry): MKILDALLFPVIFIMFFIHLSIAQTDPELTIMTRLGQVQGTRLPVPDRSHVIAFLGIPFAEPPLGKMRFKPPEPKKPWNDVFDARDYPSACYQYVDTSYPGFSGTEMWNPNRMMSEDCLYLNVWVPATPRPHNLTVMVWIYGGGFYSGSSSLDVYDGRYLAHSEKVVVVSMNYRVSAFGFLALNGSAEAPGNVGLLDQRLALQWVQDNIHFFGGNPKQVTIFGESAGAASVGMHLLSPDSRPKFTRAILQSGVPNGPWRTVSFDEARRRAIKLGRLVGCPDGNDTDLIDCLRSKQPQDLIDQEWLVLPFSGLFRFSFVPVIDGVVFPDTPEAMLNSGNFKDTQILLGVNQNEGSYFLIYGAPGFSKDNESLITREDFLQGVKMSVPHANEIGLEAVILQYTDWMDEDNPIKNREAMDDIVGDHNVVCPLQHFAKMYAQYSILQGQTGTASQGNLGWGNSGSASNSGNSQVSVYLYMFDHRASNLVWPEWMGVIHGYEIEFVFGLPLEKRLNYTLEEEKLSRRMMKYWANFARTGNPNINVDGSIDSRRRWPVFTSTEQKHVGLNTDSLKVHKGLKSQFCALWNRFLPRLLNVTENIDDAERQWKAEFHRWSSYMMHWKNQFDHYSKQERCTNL
Sequence of Butyrylcholinesterase (Rattus norvegicus) (Q9JKC1 as listed by the source): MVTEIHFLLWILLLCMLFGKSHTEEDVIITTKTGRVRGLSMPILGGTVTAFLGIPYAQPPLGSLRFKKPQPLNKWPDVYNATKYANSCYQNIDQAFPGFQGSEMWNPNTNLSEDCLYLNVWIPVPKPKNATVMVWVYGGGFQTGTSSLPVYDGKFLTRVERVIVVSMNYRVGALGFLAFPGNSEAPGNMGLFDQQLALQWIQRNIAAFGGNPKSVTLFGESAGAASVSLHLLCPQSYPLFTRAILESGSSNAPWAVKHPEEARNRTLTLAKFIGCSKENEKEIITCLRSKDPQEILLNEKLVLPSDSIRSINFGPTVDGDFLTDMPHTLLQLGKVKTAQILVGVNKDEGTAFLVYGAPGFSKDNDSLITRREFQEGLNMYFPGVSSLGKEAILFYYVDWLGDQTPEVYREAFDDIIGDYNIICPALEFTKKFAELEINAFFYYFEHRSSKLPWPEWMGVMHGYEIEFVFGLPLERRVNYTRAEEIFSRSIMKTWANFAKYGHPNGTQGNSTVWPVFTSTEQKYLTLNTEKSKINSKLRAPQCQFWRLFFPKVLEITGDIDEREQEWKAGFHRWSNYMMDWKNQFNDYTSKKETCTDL
T2 sequence (P22303 whole entry): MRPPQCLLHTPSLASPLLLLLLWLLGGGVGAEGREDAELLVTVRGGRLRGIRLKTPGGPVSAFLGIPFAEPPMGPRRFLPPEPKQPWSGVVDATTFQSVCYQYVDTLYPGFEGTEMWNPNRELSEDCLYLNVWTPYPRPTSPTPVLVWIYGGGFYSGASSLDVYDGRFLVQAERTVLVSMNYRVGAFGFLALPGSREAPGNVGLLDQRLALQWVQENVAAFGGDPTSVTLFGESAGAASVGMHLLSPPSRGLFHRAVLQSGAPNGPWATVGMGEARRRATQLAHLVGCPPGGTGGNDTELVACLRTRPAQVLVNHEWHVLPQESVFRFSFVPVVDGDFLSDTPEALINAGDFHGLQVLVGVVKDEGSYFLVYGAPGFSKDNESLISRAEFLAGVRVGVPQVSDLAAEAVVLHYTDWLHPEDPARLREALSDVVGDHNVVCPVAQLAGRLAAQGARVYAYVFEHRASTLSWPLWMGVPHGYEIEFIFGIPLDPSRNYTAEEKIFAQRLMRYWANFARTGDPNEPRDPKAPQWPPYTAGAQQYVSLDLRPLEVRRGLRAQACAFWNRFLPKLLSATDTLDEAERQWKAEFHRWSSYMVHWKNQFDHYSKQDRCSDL
Sequence of Acetylcholinesterase (Electrophorus electricus) (O42275 24-633 limits assumed): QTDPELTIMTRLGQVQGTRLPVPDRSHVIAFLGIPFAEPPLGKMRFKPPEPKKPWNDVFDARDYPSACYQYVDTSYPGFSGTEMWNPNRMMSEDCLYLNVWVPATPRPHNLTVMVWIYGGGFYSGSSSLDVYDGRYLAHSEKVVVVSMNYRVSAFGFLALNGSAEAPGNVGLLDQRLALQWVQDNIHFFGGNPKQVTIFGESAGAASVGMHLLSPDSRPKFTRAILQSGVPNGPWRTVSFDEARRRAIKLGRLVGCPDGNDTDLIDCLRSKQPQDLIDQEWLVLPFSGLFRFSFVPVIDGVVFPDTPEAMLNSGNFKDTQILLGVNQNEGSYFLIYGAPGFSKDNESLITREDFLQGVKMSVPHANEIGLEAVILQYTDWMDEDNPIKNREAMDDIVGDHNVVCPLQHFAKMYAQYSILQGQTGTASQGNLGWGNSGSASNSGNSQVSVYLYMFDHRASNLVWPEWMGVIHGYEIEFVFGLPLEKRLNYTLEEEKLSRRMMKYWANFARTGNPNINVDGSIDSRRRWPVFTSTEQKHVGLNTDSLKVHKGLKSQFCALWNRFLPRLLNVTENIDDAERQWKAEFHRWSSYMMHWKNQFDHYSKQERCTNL

Take `O=c1c(-c2ccc(O)cc2)coc2cc(O)cc(O)c12`: the inhibition (in [1]; in [2]; in assay [4]; against Acetylcholinesterase [5]) was under 5% throughout. The Activity in assay [3] came out at 5.
With `CCN(CCCCOc1ccc(-c2coc3cc(OCCCCN(CC)Cc4ccccc4OC)cc(O)c3c2=O)cc1)Cc1ccccc1OC`, the inhibition in assay [6] was 35%; in [7], “Dose-dependent effect”; in [10], “Dose-dependent effect”; in [13] it was 77.8%; in [4], 20%. Further, the Activity entry with Mus musculus is “Dose-dependent effect”; in assay [11], 72.1%; in assay [3], 0.3. Besides, the half-inhibitory concentration (IC50) at Acetylcholinesterase [8] was determined as 350 nM; on Acetylcholinesterase [9], 90 nM; against Acetylcholinesterase [12] it was 140 nM. This compound gave a Ki on Acetylcholinesterase [14] of 140 nM.

The record behind these values is ChEMBL document CHEMBL3124932, “Design, synthesis and evaluation of genistein-O-alkylbenzylamines as potential multifunctional agents for the treatment of Alzheimer's disease” (Eur J Med Chem, 2014).
